Measurements as given in PMC6178240 (Molecular Therapy. Nucleic Acids, 2018).
Where two headings read alike, the source gives them in different places.

Assays:
[1] = tested on: orthotopic U87MG-Luc glioblastoma; experiment: Survival monitoring assay; format: in vivo, nude mice; details: 3 nmol/20 g mixed with Gelofusine (4 mg/20 g) i.v. at 48-hr interval; for median survival time: n = 5
Procedure, shortened: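 Fifteen orthotopic U87MG-Luc nude mice were randomised into 3 groups (2 male, 3 female each). Each received saline, scrambled conjugate or test conjugate (3 nmol/20 g) i.v. every 48 hr, all mixed with Gelofusine (4 mg/20 g). Body weight was recorded daily and IVIS luminescence on days 0, 7 and 28. Mice were sacrificed at 40% loss of primary body weight.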

[2] = tested on: orthotopic U87MG-Luc glioblastoma; experiment: In vivo anti-tumor effects; set-up: species or system nude mice; details: 12 times over a 24-hr interval, after 12 days; for tumor growth (luminescence intensity) versus saline: 1 nmol/20 g i.v., n = 5 per group
Procedure, shortened: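 U87MG-Luc cells (3 × 10⁵ in 3 μL ice-cold PBS) were implanted stereotaxically into BALB/c nude mice (2 mm right of bregma, 3 mm deep). Dosing began once IVIS detected tumours. Twenty mice were randomised into 4 groups (2 male, 3 female each). Groups were saline, scrambled 1 nmol/20 g, or test 0.5 or 1 nmol/20 g, i.v. 12 times at 24-hr intervals. IVIS luminescence was read on days 0, 7 and 12, then excised brains were imaged.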

[3] = tested on: PIK3CB protein; experiment: PIK3CB protein level by western blot in U87MG cells; format: cell-based, human; details: 72-hr treatment, normalized with GAPDH
[4] = tested on: HeLa cells; experiment: Cellular uptake by flow cytometry; format: cell-based; details: HeLa (αvβ3-negative), 600 nM, Opti-MEM, 12 h, 37°C, Cy5 flow cytometry
[5] = tested on: orthotopic U87MG-Luc glioblastoma; experiment: Immunofluorescence analysis of frozen brain sections; format: in vivo, nude mice; details: 1 nmol/20 g i.v., confocal
Procedure, shortened: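 Orthotopic U87MG-Luc nude mice received a single i.v. dose of Cy5-labelled siRNA (1 nmol/20 g). Brains taken from the imaging study were frozen at –80°C and sectioned. Sections were stained for CD31 (vessels) and with DAPI, then imaged by confocal microscopy (Cy5 ex 640 nm, em 680 nm). Normal brain served as comparison.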

[6] = tested on: U87MG cells; experiment: Confocal fluorescence microscopy of intracellular distribution; format: cell-based, human; details: for intracellular distribution (Cy5, confocal): Opti-MEM
Procedure, shortened: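 U87MG cells were exposed to Cy5-labelled molecules at 600 nM in Opti-MEM for 12 hr at 37°C, with or without prior blocking using excess biRGD peptide. Cells were PBS-washed, fixed in 4% paraformaldehyde for 15 min at room temperature, stained with anti-TGN46 and an Alexa Fluor 488 secondary, then imaged by confocal microscopy.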

[7] = tested on: U87MG cells; experiment: Cellular uptake by flow cytometry; format: cell-based, human
Procedure, shortened: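 U87MG cells were exposed to Cy5-labelled conjugate at 100, 200, 400 or 600 nM, or Cy5-labelled comparators at 600 nM, in Opti-MEM for 12 hr at 37°C. Cells were trypsinised, washed twice in PBS, resuspended, and Cy5 was read by flow cytometry. Receptor blocking used pre-treatment with excess unconjugated biRGD peptide.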

[8] = tested on: orthotopic U87MG-Luc glioblastoma; experiment: In vivo distribution assay; set-up: species or system nude mice
Procedure, shortened: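 Orthotopic U87MG-Luc nude mice received a single i.v. dose (1 nmol/20 g) of Cy5-labelled conjugate, conjugate plus Gelofusine (4 mg/20 g), unconjugated Cy5-siRNA, or monovalent comparator. Whole-body IVIS Cy5 imaging (ex 640 nm, em 680 nm) was done at 12, 24, 36 and 48 hr. At 24 hr some mice were sacrificed and their tumours and major organs imaged ex vivo.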

[9] = tested on: U87MG cells; experiment: Cell apoptosis analysis, Annexin V-FITC/PI flow cytometry; format: cell-based, human; details: 72 hr post-treatment
Procedure, shortened: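 U87MG cells attached 24 hr, then exposed to the test conjugate (100, 200, 400 or 600 nM) or scrambled conjugate (600 nM) in serum-free Opti-MEM for 24 hr; untreated control. 10% serum was then added and cells held 72 hr. Apoptosis was measured by Annexin V-FITC/PI staining per kit and read on a flow cytometer as apoptosis rate.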

[10] = tested on: PIK3CB mRNA; experiment: In vivo silencing, PIK3CB mRNA in tumor by qRT-PCR; set-up: species or system human; details: versus saline and biRGD-siNC
[11] = tested on: PIK3CB mRNA; experiment: PIK3CB mRNA level by qRT-PCR in U87MG cells; format: cell-based, human; details: no transfection agent, 48 hr, normalized with GAPDH
[12] = tested on: orthotopic U87MG-Luc glioblastoma; experiment: ki67 staining and TUNEL assay of tumor sections; format: in vivo, nude mice
Procedure, shortened: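 Tumours from the anti-tumour study were used (saline, scrambled 1 nmol/20 g, or test 0.5 or 1 nmol/20 g, i.v. 12 times at 24-hr intervals). They were fixed in 4% paraformaldehyde, paraffin-embedded and cut into 5-μm sections. Sections were stained by Ki67 immunohistochemistry and TUNEL kit. Results were expressed as Ki67-positive/total cells and apoptotic index (TUNEL-positive/total cells).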

[13] = Immunogenicity evaluation, serum cytokines by ELISA; format: in vivo, BALB/c mice; details: 5nmol/20 g single injection, serum at 6hr
Procedure, shortened: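 Immunocompetent BALB/c mice (4–6 weeks, ~20 g) got a single injection of saline or test conjugate (5 nmol/20 g), alone or mixed with Gelofusine (4 mg/20 g). Serum was collected at 6 hr, and IL-6, IFN-β and TNF-α were measured by ELISA kit.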

[14] = tested on: PIK3CB protein; format: in vivo, human
[15] = tested on: U87MG cells; experiment: Transwell migration assay; format: cell-based, human; details: 100-600 nM, 48-hr treatment, Matrigel-coated 8-μm inserts, migration 24 hr
Procedure, shortened: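 U87MG cells were exposed to test conjugate (100–600 nM) or scrambled conjugate (600 nM) in serum-free Opti-MEM for 24 hr, then held 48 hr with 10% serum. Cells (5 × 10⁴ in serum-free DMEM) were placed on Matrigel-coated (2 mg/mL) 8-μm inserts, with 10% FBS DMEM below, and allowed to migrate 24 hr. Crystal-violet-stained cells were counted in five random fields.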

[16] = Hepatotoxicity, serum ALT; set-up: species or system nude mice; details: serum from in vivo anti-tumor assay
Procedure, shortened: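 Serum came from orthotopic U87MG-Luc nude mice in the anti-tumour study. Dosing was saline, scrambled conjugate 1 nmol/20 g, or test conjugate 0.5 or 1 nmol/20 g, given i.v. 12 times at 24-hr intervals. Serum was collected after sacrifice on day 12. ALT was measured on an automated chemistry analyser following the manufacturer's instructions.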

[17] = tested on: kidneys; experiment: Histopathological evaluation of kidneys; format: in vivo, nude mice; details: 1 nmol/20 g i.v., 12 times over a 24-hr interval, H&E
Procedure, shortened: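 Kidneys from orthotopic U87MG-Luc nude mice dosed i.v. 12 times at 24-hr intervals were used. Tissues were fixed at once in 4% paraformaldehyde, paraffin-embedded, cut into 5-μm sections and stained with H&E for histology.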

[18] = Serum stability assay; format: in vitro ADME; details: 5 μL 20 μM mixed with 5 μL mouse serum, 37°C, 1.2% agarose gel
[19] = 0.5 nmol/20 g i.v. x12, versus saline and biRGD-siNC
[20] = 1 nmol/20 g i.v. x12, versus saline and biRGD-siNC

Substance: [cyclo(Arg-Gly-Asp-D-Phe-Lys)-Ahx]2-Glu-PEG-MAL (bicyclic or more) [biRGD-siNC, reference compound]
- course of body weight [1]: rapid decrease in body weight
- median survival time [1]: 23 days
- tumor growth (luminescence intensity) versus saline [2]: no significant difference
- PIK3CB protein level, remaining amount ([3]; 600 nM): almost no effect

Substance: [cyclo(Arg-Gly-Asp-D-Phe-Lys)-Ahx]2-Glu-PEG-MAL (bicyclic or more) [biRGD-siNC-Cy5]
- cellular uptake [4]: no uptake
- Cy5 signal in sections of GBM-bearing brain tissues ([5]; CD31 staining): significantly higher
- Cy5 signal in sections of normal brain tissues [5]: little
- intracellular distribution after pre-treating with excess biRGD peptide ([6]; U87MG blocked with biRGD (1 μM)): inhibited
- intracellular distribution (Cy5, confocal) ([6]; U87MG, 600 nM): substantial uptake and wide distribution in the cell
- subcellular localization versus trans-Golgi marker TGN46 ([6]; U87MG, 600 nM, anti-TGN46/Alexa Fluor 488): substantial overlap with TGN46 protein
- uptake after blocking integrin αvβ3 receptors ([7]; U87MG pre-treated with 1 μM unconjugated biRGD peptide, 37°C, 1 hr): inhibited
- uptake relative to cRGD-siNC-Cy5 ([7]; U87MG, 600 nM, 12 hr, Cy5 flow cytometry): approximately twice
- cellular uptake ([7]; U87MG, 100 to 600 nM, Opti-MEM, 12 hr, 37°C, Cy5 flow cytometry): enhanced cellular uptake that increased progressively
- saturation of uptake ([7]; U87MG, tested range 100 to 600 nM): No evidence of saturation of uptake
- time of peak Cy5 fluorescence intensity of orthotopic GBM ([8]; 1 nmol/20 g i.v. single dose, IVIS): 24 h
- Cy5 fluorescence within the tumor and kidneys ([8]; 1 nmol/20 g i.v. single dose, IVIS at 12, 24, and 36 hr): high red Cy5 fluorescent expressions
- presence in other main organs (heart, spleen, and lung), ex vivo ([8]; 1 nmol/20 g i.v., organs excised at 24 hr): not found
- ex vivo targeting of GBM-bearing brain tissue ([8]; 1 nmol/20 g i.v., organs excised at 24 hr, ex vivo Cy5 imaging): specifically target the GBM-bearing brain tissue

Substance: [cyclo(Arg-Gly-Asp-D-Phe-Lys)-Ahx]2-Glu-PEG-MAL (bicyclic or more) [biRGD-siPIK3CB]
- course of body weight [1]: steady
- median survival time [1]: 26 days
- apoptosis rate ([9]; 400 nM): 15.14%
- apoptosis rate ([9]; 600 nM): 20.76%
- PIK3CB mRNA expression in tumor ([10]; 0.5 nmol/20 g i.v. x12, qRT-PCR): obviously low expression
- PIK3CB mRNA expression in tumor ([10]; 1 nmol/20 g i.v. x12, qRT-PCR): obviously low expression
- tumor growth (luminescence intensity) versus saline and biRGD-siNC ([2]; 0.5 nmol/20 g i.v.): no significance
- tumor growth (luminescence intensity) versus saline [2]: significant tumor growth inhibition
- PIK3CB mRNA level, remaining amount ([11]; 400 nM): about 60%
- PIK3CB mRNA level, remaining amount ([11]; 600 nM): ~50%
- apoptotic tumor cells (TUNEL) [12, 19]: obviously higher number
- proliferative cells in tumors (ki67) [12, 19]: obviously decreased
- apoptotic tumor cells (TUNEL) [12, 20]: obviously higher number
- proliferative cells in tumors (ki67) [12, 20]: obviously decreased
- number of apoptotic tumor cells, 1 nmol/20 g group relative to 0.5 nmol/20 g group ([12]; TUNEL): about twice
- IFN-β level of the serum versus saline [13]: no significant difference
- IL-6 level of the serum versus saline [13]: no significant difference
- TNF-α level of the serum versus saline [13]: no significant difference
- PIK3CB protein level in tumor (immunohistochemistry) ([14]; 0.5 nmol/20 g i.v. x12): remarkably low
- PIK3CB protein level in tumor (immunohistochemistry) ([14]; 1 nmol/20 g i.v. x12): remarkably low
- PIK3CB protein level in tumor (western blot) ([14]; 1 nmol/20 g i.v. x12): significantly decreased
- U87MG cell invasion (transwell migration) [15]: significantly inhibit
- ALT level in the serum versus saline ([16]; mixed with Gelofusine): no statistically meaningful difference
- ALT level in the serum versus saline ([16]; Aeroset Chemistry Analyzer): no statistically meaningful difference
- PIK3CB protein level, remaining amount ([3]; 400 nM): about 70%
- PIK3CB protein level, remaining amount ([3]; 600 nM): about 60%
- pathological sections of kidneys versus saline [17]: mild pathological changes in kidneys
- degradation in mouse serum at 96 hr ([18]; 96 hr): low degradation

Substance: cyclo(Arg-Gly-Asp-D-Phe-Lys) (head to tail) [cRGD-siNC-Cy5, reference compound]
- intracellular distribution (Cy5, confocal) ([6]; U87MG, 600 nM): substantial uptake and wide distribution in the cell

Substance: siPIK3CB: sense 5′-AC(mC)(mU)G(mU)GGAUACUCAU(mU)A(mA)dTdT-3′, antisense 5′-U(mU)AA(mU)GAGUAUCCA(mC)AG(mG)(mU)dTdT-3′
- incubation time in mouse serum after which degraded ([18]; 0-96 hr): 48 h
